Bioassay records: PubChem, several laboratories
PRMT1 inh – blocks human protein arginine methyltransferase 1 | Q99873 | recombinant PRMT1, activity-based probe fluorescence polarization | inhibition, % at 2.79 µM | 370,000 compounds, 1.3% hits;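 active = inhibition above about 21% made by adding two undisclosed values, limit read from the data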
Target sequence (Q99873 whole entry, looked up): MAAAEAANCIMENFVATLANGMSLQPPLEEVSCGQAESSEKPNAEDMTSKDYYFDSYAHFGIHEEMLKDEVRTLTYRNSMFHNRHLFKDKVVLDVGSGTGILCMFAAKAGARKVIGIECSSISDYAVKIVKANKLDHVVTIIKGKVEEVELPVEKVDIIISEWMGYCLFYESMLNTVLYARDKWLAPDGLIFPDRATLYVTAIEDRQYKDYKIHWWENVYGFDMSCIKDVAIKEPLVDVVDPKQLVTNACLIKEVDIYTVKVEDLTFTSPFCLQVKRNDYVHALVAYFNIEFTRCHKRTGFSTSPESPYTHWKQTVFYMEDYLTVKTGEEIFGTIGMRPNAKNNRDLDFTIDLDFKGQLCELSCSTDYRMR
ABHD5 PLIN5 PPI – blocks binding of human ABHD5 to perilipin-5 | Q00G26+Q8WTS1 | Split G. princeps luciferase complementation, luminescence, 4 h | inhibition, % at 4 µM | 360,000 compounds, 0.78% hits;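 active = inhibition above the mean inhibition across every tested compound plus 3 SD, cut at about 22% in these data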;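 note: 0% = DMSO only wells and the 100% control is not disclosed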
core dimer inh – blocks dimerization of HCV core protein. inhibition, % at 5 µM. 300,000 compounds, 0.33% hits. TR-FRET GST/Flag-core106 dimerization, 1536-well. AID 1899;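 active = inhibition above the mean of all tested compounds plus 3 SD, set per screening campaign, cut at about 45% in these data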
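System – GST-tagged and Flag-tagged HCV core protein residues 1-106 · Repeats – one well for each compound · Technique – TR-FRET 671 and 617 nm emission · Doses – one concentration, 5 µM, in 0.5% DMSO · Times – 4 h, 22.5 °C incubation · Also added – Eu donor and XL665 acceptor anti-tag antibodies · Measure – percent inhibition of core106 dimerization signal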
A3G deaminase – blocks human APOBEC3G single-stranded DNA deamination | inhibition, % at 20 µM | AID 493012 | Q9HC16 | 330,000 compounds, 0.28% hits | recombinant A3G, ssDNA deamination FAM/TAMRA fluorescence;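 active = inhibition of at least 40% at 20 µM, with no more than 30% in the related APOBEC3A deaminase screen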;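 note: plate controls were DMSO wells with A3G for no effect and wells lacking A3G enzyme for full effect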
A3A deaminase – inhibitors of human APOBEC3A DNA deaminase | recombinant A3A, FAM/TAMRA ssDNA deamination fluorescence | inhibition, % at 20 µM | 330,000 compounds, 0.41% hits | AID 493011;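 active = at least 40% inhibition at 20 µM here, with at most 30% in a related deaminase screen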;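 note: plate controls were A3A with DMSO for no effect and wells lacking A3A enzyme for full effect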
Target sequence (P31941 whole entry, looked up): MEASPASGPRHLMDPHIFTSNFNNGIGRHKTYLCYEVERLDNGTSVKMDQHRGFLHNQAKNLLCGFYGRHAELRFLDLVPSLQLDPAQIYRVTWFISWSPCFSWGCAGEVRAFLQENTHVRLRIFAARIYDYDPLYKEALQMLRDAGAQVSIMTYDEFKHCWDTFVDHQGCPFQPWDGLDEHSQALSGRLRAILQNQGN
HCV NS3 hel inh – HCV NS3 helicase inhibition; 290,000 compounds, 0.56% hits; NS3 helicase DNA unwinding, Cy5 molecular beacon fluorescence; AID 1800; inhibition, % at 10.9 µM;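 active = inhibition above the mean of all tested compounds plus 3 SD, set per campaign, cut at about 35% in these data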;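 note: 0% = DMSO wells and 100% = thioflavine S control wells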
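System: Hepatitis C virus NS3 helicase domain fragment enzyme | Reagent: Annealed dual-labelled DNA beacon duplex, ATP-started | Compound dosing: 10.9 µM single point, 0.8% DMSO | Incubation: 1 h reaction at 25 °C, ATP-initiated | Technique: Cy5 fluorescence | Evaluation: Percent inhibition from t60/t0 fluorescence ratio | Benchmarks: Low DMSO, high thioflavine S at 110 µM | Replication: Singlicate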
PRMT1 confirm – PRMT1 (human) inhibition, FP confirmation. inhibition, % at 2.79 µM. 3,300 compounds, 42% hits. shares compounds with PRMT1 inh. recombinant His-PRMT1, activity-based probe fluorescence polarization. AID 687036;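 active = mean inhibition across replicates above the hit cutoff derived for the earlier primary screen, cut at about 22% in these data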
Starred values were filed as active, the others as inactive. Most compounds without a hit are left out; they make up all but 2.9% or so of the library.

Screening COCc1cc(N2CCN(C(=O)OC(C)(C)C)C[C@@H]2C)ccc1N1CC[C@@H](O)C1 returned PRMT1 inh 50* and PRMT1 confirm 9.
Screening COc1cc2[nH]c(Cl)c([N+](=O)[O-])c2cc1OC returned PRMT1 inh 30*, ABHD5 PLIN5 PPI 1, core dimer inh -2, A3G deaminase -3, A3A deaminase -1, HCV NS3 hel inh 3 and PRMT1 confirm 15.
`CCOc1ccc2nc(SC3CC(=O)N(c4cccc(OC)c4)C3=O)sc2c1` (centres undefined) gave PRMT1 inh 38*, ABHD5 PLIN5 PPI 0, core dimer inh -2, A3G deaminase -2, A3A deaminase 2, HCV NS3 hel inh 9 and PRMT1 confirm 26*.
For Cc1ccc(NNC(N)=S)cc1Cl the results were PRMT1 inh 28*, ABHD5 PLIN5 PPI 0, core dimer inh -1, A3G deaminase -5, A3A deaminase -8, HCV NS3 hel inh 1 and PRMT1 confirm 3.
For COCCNCc1cc(C)n(-c2cc(S(=O)(=O)N3CCOCC3)ccc2N2CCCC2)c1C the results were PRMT1 inh 3 and ABHD5 PLIN5 PPI -8.
`O=C(CNC(=O)c1ccccc1)NCC(=O)OCC(=O)c1ccc([N+](=O)[O-])cc1` gave PRMT1 inh 35*, ABHD5 PLIN5 PPI -7, core dimer inh -4, A3G deaminase 1, A3A deaminase -1, HCV NS3 hel inh 9 and PRMT1 confirm 49*.
For O=C1C=CC(=Nc2ccc(F)cc2)O1 the results were PRMT1 inh 50*, ABHD5 PLIN5 PPI 11 and PRMT1 confirm 79*.
`CC(C)=CC(=O)OCc1csc(CC(=O)Nc2ccccc2C)n1` gave PRMT1 inh 2, ABHD5 PLIN5 PPI -9, core dimer inh 7, A3G deaminase -1, A3A deaminase 6 and HCV NS3 hel inh 1.
Screening C[C@@H]1CCCCO[C@@H](CN(C)Cc2ccncc2)[C@@H](C)CN([C@H](C)CO)C(=O)c2cc(NC(=O)c3ccccc3)ccc2O1 returned PRMT1 inh 0 and ABHD5 PLIN5 PPI -6.
O=C(O)c1ccccc1NS(=O)(=O)c1ccc(N/N=C/c2cccc(O)c2O)c([N+](=O)[O-])c1 was read as PRMT1 inh 35*, ABHD5 PLIN5 PPI -8 and PRMT1 confirm 29*.
Screening COc1ccc(NC(=O)CSC2CC(=O)N(c3ccc4c(c3)OCCO4)C2=O)cc1 (centres undefined) returned PRMT1 inh 36*, ABHD5 PLIN5 PPI -5, core dimer inh 3, A3G deaminase -2, A3A deaminase 2, HCV NS3 hel inh -2 and PRMT1 confirm 23*.
CCn1c(=N)c(S(=O)(=O)c2ccc(Cl)cc2)cc2c(=O)n3ccccc3nc21 was read as core dimer inh -2, A3G deaminase -6, A3A deaminase -1 and HCV NS3 hel inh 3.
`Cc1ccc(NC(=O)CSc2ncn(-c3ccccc3)n2)cc1C` gave PRMT1 inh -1, ABHD5 PLIN5 PPI -1, core dimer inh 3, A3G deaminase -8, A3A deaminase -2 and HCV NS3 hel inh 7.
For CN(CC(=O)Nc1ccc(OC(F)(F)F)cc1)C(=O)Cc1cccs1 the results were PRMT1 inh 6, ABHD5 PLIN5 PPI 3, A3G deaminase -3 and A3A deaminase 1.
`COc1cc2ccccc2cc1C(=O)NNC(=O)c1ccccc1O` gave PRMT1 inh 40*, ABHD5 PLIN5 PPI -3, core dimer inh 4, A3G deaminase -2, A3A deaminase -2, HCV NS3 hel inh 5 and PRMT1 confirm -4.
O=C(NCc1ccco1)c1cccnc1-c1nc2ccccc2s1 was read as PRMT1 inh 42*, ABHD5 PLIN5 PPI -4, core dimer inh 1, A3G deaminase 8, A3A deaminase 2, HCV NS3 hel inh 4 and PRMT1 confirm 46*.
For O=C(/C=C(\Nc1cccc(F)c1)c1ccccc1)c1ccccc1 the results were PRMT1 inh -1.
`COc1ccccc1NC(=O)N(C)C[C@@H]1OCc2cnnn2CCCC(=O)N([C@@H](C)CO)C[C@H]1C` gave PRMT1 inh -1 and ABHD5 PLIN5 PPI -12.
For Cc1ccc2c(c1)Sc1c(ccc3ccccc13)N2 the results were PRMT1 inh 26*, ABHD5 PLIN5 PPI -4, core dimer inh -7, A3G deaminase -7, A3A deaminase -2, HCV NS3 hel inh 0 and PRMT1 confirm 3.
CCCCN(C)c1c(C)nc2ccc(C(=O)NCc3cccs3)cn12 was read as PRMT1 inh 4 and ABHD5 PLIN5 PPI -5.
`O=S1(=O)c2ccc(N3CCSCC3)cc2Oc2ccccc2CN1Cc1cn(Cc2ccc(Cl)cc2)nn1` gave PRMT1 inh -2.
Screening Cc1ccc(CSc2ccc(-c3ccco3)nn2)cc1 returned PRMT1 inh 33*, ABHD5 PLIN5 PPI -1, core dimer inh 13, A3G deaminase 1, A3A deaminase 3, HCV NS3 hel inh 25 and PRMT1 confirm 7.
Screening COc1ccc([N+](=O)[O-])cc1NC(=O)/C=C/C(=O)O returned PRMT1 inh 2, ABHD5 PLIN5 PPI 5, core dimer inh -9, A3G deaminase -5, A3A deaminase 0 and HCV NS3 hel inh 19.
`Cc1ccc2nc(C(C)(C)C)c(Cc3cccc(F)c3)n2c1` gave PRMT1 inh -4 and ABHD5 PLIN5 PPI -2.
Screening COc1ccccc1CN(Cc1cc2cc3c(cc2[nH]c1=O)OCCO3)Cc1nnnn1Cc1ccco1 returned PRMT1 inh 36*, ABHD5 PLIN5 PPI -8, core dimer inh 2, A3G deaminase 9, A3A deaminase 2, HCV NS3 hel inh 21 and PRMT1 confirm 2.
For Cc1ccc(-n2cccc2/C=C2/NC(=O)N(CC(=O)Nc3cccc(C)c3)C2=O)cc1 the results were PRMT1 inh 5, ABHD5 PLIN5 PPI 4, core dimer inh 21, A3G deaminase -4, A3A deaminase -1 and HCV NS3 hel inh 19.
CCOc1ccc(N2C(=O)CC(NCc3ccc(F)cc3)C2=O)cc1 (centres undefined) was read as PRMT1 inh 55*, ABHD5 PLIN5 PPI 12, core dimer inh -4, A3G deaminase -3, A3A deaminase -2, HCV NS3 hel inh -6 and PRMT1 confirm 2.
Screening CCN1/C(=C/C=C/c2sc3ccccc3[n+]2CC)Sc2ccccc21 returned ABHD5 PLIN5 PPI 9, core dimer inh -189, A3G deaminase 8 and A3A deaminase 30.
